This note sets out measurements from ChEMBL document CHEMBL3616444, “Design, synthesis and pharmacological evaluation of pyrimidobenzothiazole-3-carboxylate derivatives as selective L-type calcium channel blockers” (Bioorg Med Chem, 2015).

The nature of experiment [1]: Inhibition of porcine kidney ACE assessed as reduction in hippuryl-histidyl-leucine hydrolysis to hippuric acid release incubated for 30 mins high-throughput colorimetric method. Also on record: species or system Sus scrofa. In outline: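 Porcine kidney ACE in 1 M sodium borate buffer pH 8.2 with 0.3 M NaCl and 5 mM HHL substrate (stock); 37 °C for 30 min, stopped with 1 M HCl. Released hippuric acid complexed with pyridine and benzene sulfonyl chloride, cooled on ice, yellow colour read at 410 nm; IC50 from log plots, at least five determinations per concentration.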

Experiment [2] addresses Myosin light chain kinase, smooth muscle (Homo sapiens, UniProt Q15746). As to the kind of experiment: Inhibition of MLCK (unknown origin) incubated for 15 mins using [gamma-32P]-ATP by scintillation counting method. The method, boiled down:
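Active MLCK thawed on ice with kinase assay and dilution buffers and substrate; reaction with γ-32P-ATP incubated 15 min at 30 °C in a water bath, spotted on phosphocellulose P81 paper, washed three times ~10 min in 1% phosphoric acid. Radioactivity by scintillation counting, blank-corrected cpm converted to specific activity (nmol/min/mg); IC50 from log plots, at least five determinations per concentration.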

Experiment [3] relates to Rattus norvegicus. As to the kind of experiment: Antihypertensive activity in Norwegian albino rat model of DOCA-salt-induced hypertension assessed as inhibition of systolic blood pressure at 10 mg/kg, po after 5 hrs by non-invasive tail cuff method relative to control. In kind it is functional. The method, boiled down:
(§1)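 DOCA-salt hypertensive rats; systolic pressure by tail cuff after 10 mg/kg, recorded hourly from 0 to 10 h; percent inhibition computed. Data as mean ± SEM, repeated-measures ANOVA.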

Experiment [4] deals with Rattus norvegicus. The experiment can be described thus: Antihypertensive activity in Norwegian albino rat model of DOCA-salt-induced hypertension assessed as inhibition of systolic blood pressure at 10 mg/kg, po after 3 hrs by non-invasive tail cuff method relative to control. In kind it is functional. In outline:
as §1

Experiment [5] deals with Rattus norvegicus. As to the kind of experiment: Antihypertensive activity in Norwegian albino rat model of DOCA-salt-induced hypertension assessed as inhibition of systolic blood pressure at 10 mg/kg, po after 2 hrs by non-invasive tail cuff method relative to control. In kind it is functional. The method, boiled down: as §1
Experiment [6] has as its system Rattus norvegicus. The experiment can be described thus: Antihypertensive activity in Norwegian albino rat model of DOCA-salt-induced hypertension assessed as inhibition of systolic blood pressure at 10 mg/kg, po after 6 hrs by non-invasive tail cuff method relative to control. In kind it is functional. The method, boiled down: as §1
Experiment [7] relates to Rattus norvegicus. The experiment can be described thus: Antihypertensive activity in Norwegian albino rat model of DOCA-salt-induced hypertension assessed as inhibition of systolic blood pressure at 10 mg/kg, po after 8 hrs by non-invasive tail cuff method relative to control. In kind it is functional. The method, boiled down:
as §1

The subject of experiment [8] is Rattus norvegicus. The experiment can be described thus: Antihypertensive activity in Norwegian albino rat model of DOCA-salt-induced hypertension assessed as inhibition of systolic blood pressure at 10 mg/kg, po after 10 hrs by non-invasive tail cuff method relative to control. In kind it is functional. In outline:
as §1

Experiment [9] has as its system Rattus norvegicus. As to the kind of experiment: Antihypertensive activity in Norwegian albino rat model of DOCA-salt-induced hypertension assessed as inhibition of systolic blood pressure at 10 mg/kg, po after 1 hr by non-invasive tail cuff method relative to control. In kind it is functional. In outline: as §1
Experiment [10] has as its system Rattus norvegicus. As to the kind of experiment: Antihypertensive activity in Norwegian albino rat model of DOCA-salt-induced hypertension assessed as inhibition of systolic blood pressure at 10 mg/kg, po after 7 hrs by non-invasive tail cuff method relative to control. In kind it is functional. In outline:
as §1

Experiment [11] concerns Rattus norvegicus. As to the kind of experiment: Antihypertensive activity in Norwegian albino rat model of DOCA-salt-induced hypertension assessed as inhibition of systolic blood pressure at 10 mg/kg, po after 9 hrs by non-invasive tail cuff method relative to control. In kind it is functional. In outline:
as §1

Experiment [12] deals with Rattus norvegicus. The experiment can be described thus: Antihypertensive activity in Norwegian albino rat model of DOCA-salt-induced hypertension assessed as inhibition of systolic blood pressure at 10 mg/kg, po after 4 hrs by non-invasive tail cuff method relative to control. In kind it is functional. The method, boiled down:
as §1

Bounds are passed on as bounds.

Chain of Myosin light chain kinase, smooth muscle (Q15746 whole entry): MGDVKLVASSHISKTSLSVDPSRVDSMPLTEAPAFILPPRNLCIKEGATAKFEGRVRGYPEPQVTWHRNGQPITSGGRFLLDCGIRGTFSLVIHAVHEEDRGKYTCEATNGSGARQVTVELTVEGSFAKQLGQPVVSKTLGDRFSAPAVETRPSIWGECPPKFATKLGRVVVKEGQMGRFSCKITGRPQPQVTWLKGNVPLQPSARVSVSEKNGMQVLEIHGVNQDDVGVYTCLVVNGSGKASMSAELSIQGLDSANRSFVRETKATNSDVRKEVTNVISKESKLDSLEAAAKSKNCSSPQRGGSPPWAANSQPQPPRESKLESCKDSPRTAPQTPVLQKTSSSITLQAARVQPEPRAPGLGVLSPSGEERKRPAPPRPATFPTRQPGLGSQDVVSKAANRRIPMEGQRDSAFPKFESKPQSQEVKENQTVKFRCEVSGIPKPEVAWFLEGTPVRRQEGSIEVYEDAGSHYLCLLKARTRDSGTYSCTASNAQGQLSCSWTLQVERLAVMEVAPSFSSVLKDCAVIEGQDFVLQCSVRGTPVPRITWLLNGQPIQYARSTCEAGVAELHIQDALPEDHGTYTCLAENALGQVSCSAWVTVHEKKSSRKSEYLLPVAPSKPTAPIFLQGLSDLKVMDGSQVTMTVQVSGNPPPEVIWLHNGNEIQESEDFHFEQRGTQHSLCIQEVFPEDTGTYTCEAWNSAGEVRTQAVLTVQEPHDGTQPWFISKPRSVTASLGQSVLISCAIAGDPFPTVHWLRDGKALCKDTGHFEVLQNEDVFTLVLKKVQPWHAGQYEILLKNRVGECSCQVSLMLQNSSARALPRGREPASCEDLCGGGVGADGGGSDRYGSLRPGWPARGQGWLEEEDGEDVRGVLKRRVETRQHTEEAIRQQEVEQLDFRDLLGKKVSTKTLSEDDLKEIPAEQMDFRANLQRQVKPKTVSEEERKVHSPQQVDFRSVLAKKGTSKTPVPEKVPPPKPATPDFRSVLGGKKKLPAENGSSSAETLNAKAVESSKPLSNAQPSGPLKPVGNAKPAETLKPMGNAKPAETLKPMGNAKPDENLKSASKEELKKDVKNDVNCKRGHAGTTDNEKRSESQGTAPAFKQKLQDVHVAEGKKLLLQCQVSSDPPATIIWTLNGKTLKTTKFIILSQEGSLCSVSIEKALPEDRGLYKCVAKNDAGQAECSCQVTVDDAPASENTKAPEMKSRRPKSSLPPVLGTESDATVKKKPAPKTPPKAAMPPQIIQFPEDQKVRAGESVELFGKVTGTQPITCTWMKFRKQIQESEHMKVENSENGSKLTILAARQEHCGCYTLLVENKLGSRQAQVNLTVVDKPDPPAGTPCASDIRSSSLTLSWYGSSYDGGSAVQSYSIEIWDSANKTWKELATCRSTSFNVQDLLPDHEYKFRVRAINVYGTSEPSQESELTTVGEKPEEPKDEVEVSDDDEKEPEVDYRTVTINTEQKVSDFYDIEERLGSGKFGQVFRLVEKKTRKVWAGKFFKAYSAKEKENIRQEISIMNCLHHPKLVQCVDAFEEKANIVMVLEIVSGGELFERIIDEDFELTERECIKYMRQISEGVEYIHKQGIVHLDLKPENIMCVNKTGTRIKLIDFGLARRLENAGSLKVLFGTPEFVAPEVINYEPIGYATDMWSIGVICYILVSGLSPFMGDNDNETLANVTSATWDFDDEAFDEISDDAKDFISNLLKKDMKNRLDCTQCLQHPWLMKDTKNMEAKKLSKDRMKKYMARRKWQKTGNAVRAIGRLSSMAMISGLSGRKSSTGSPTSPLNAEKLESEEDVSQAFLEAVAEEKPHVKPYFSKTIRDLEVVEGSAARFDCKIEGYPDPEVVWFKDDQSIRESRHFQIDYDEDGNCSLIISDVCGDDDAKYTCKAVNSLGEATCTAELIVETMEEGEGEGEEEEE

Take `CCOC(=O)C1=C(C)NC(OC)N(CC(=O)c2ccc(OC)cc2)C1c1ccc(Cl)cc1` (configuration not stated): the IC50 in experiment [1] is more than 100 µM; in experiment [2] (read-out: IC50) it was 18.2 µM; in experiment [2] (read-out: pIC50 (converted)), 5490 µM.

By inhibition in vivo is commonly meant the percentage by which the read-out fell short of the control. For `COC(=O)C1=C(C)N=C2Sc3ccccc3N2C1c1ccccc1Cl` (configuration not stated), the inhibition in vivo at 10 mg/kg in the experiment with Rattus norvegicus [3] was 22.6%; in the experiment with Rattus norvegicus [4], 14.6%; with Rattus norvegicus [5] it was 2.65%; in the experiment on Rattus norvegicus [6] it was 24.8%; with Rattus norvegicus [7], 28.8%; in the experiment on Rattus norvegicus [8] it was 33.6%. Moreover, the inhibition in vivo at 10 mg/kg stood at 1.77% with Rattus norvegicus [9], 27% in the experiment on Rattus norvegicus [10], 31.4% with Rattus norvegicus [11] and 18.1% in the experiment with Rattus norvegicus [12]. Moreover, the IC50 in [1] was more than 100 µM; in experiment [2] (read-out: IC50), 9.8 µM; in [2] (read-out: pIC50 (converted)), 10200 µM.

`COC(=O)C1=C(C)N=C2Sc3ccccc3N2C1c1ccccc1O` (configuration not stated): the inhibition in vivo at 10 mg/kg with Rattus norvegicus [3] turned out to be 26.3%; with Rattus norvegicus [4] it was 19.6%; in the experiment with Rattus norvegicus [5] it was 8.48%; with Rattus norvegicus [6] it was 33%; with Rattus norvegicus [7], 42%; with Rattus norvegicus [8], 46.4%. Also, the inhibition in vivo at 10 mg/kg stood at 3.57% in the experiment with Rattus norvegicus [9], 36.6% in the experiment with Rattus norvegicus [10], 43.8% in the experiment with Rattus norvegicus [11] and 24.1% with Rattus norvegicus [12]. The results for the IC50 in [1], in experiment [2] (read-out: IC50) and in [2] (read-out: pIC50 (converted)) were more than 100 µM, 4.3 µM and 23300 µM, respectively.

As for `COC(=O)C1=C(C)N=C2Sc3ccccc3N2C1c1ccc(O)cc1` (configuration not stated), the inhibition in vivo at 10 mg/kg with Rattus norvegicus [3] was 29.4%; with Rattus norvegicus [4] it was 19.7%; in the experiment on Rattus norvegicus [5], 7.89%; with Rattus norvegicus [6], 34.2%; in the experiment on Rattus norvegicus [7], 39.5%; in the experiment on Rattus norvegicus [8] it was 42.1%. Further, the inhibition in vivo at 10 mg/kg with Rattus norvegicus [9] amounted to 3.51%; in the experiment with Rattus norvegicus [10] it was 38.2%; with Rattus norvegicus [11] it was 40.8%; with Rattus norvegicus [12], 25.4%. For the same compound, the IC50 in experiment [1] was more than 100 µM; in experiment [2] (read-out: IC50), 4.21 µM; in experiment [2] (read-out: pIC50 (converted)) it was 23800 µM.

As to `COC(=O)C1=C(C)N=C2Sc3ccccc3N2C1c1ccc(N(C)C)cc1` (configuration not stated), the inhibition in vivo at 10 mg/kg turned out to be 22.6% in the experiment with Rattus norvegicus [3]; 14.6% in the experiment with Rattus norvegicus [4]; 2.65% in the experiment on Rattus norvegicus [5]; 24.8% in the experiment with Rattus norvegicus [6]; 28.8% in the experiment with Rattus norvegicus [7]; 33.6% in the experiment on Rattus norvegicus [8]. Moreover, the inhibition in vivo at 10 mg/kg stood at 1.77% in the experiment with Rattus norvegicus [9], 27% in the experiment on Rattus norvegicus [10], 31.4% in the experiment on Rattus norvegicus [11] and 18.1% with Rattus norvegicus [12]. In addition, the IC50 is more than 100 µM in [1], 4.37 µM in experiment [2] (read-out: IC50) and 22900 µM in [2] (read-out: pIC50 (converted)).

As for `CCOC(=O)C1=C(C)N=C2Sc3ccccc3N2C1c1ccccc1Cl` (configuration not stated), the inhibition in vivo at 10 mg/kg was determined as 22.6% with Rattus norvegicus [3]; 14.6% in the experiment with Rattus norvegicus [4]; 2.65% in the experiment with Rattus norvegicus [5]; 24.8% in the experiment with Rattus norvegicus [6]; 28.8% in the experiment on Rattus norvegicus [7]; 33.6% in the experiment with Rattus norvegicus [8]. Moreover, the inhibition in vivo at 10 mg/kg with Rattus norvegicus [9] is 1.77%; with Rattus norvegicus [10], 27%; with Rattus norvegicus [11], 31.4%; in the experiment with Rattus norvegicus [12], 18.1%. Also, the IC50 in experiment [1] was more than 100 µM; in experiment [2] (read-out: IC50) it was 10.8 µM; in [2] (read-out: pIC50 (converted)), 9260 µM.

On to `CCc1nc(Nc2nc3ccccc3s2)nc(C)c1C(C)=O`, for which the inhibition in vivo at 10 mg/kg in the experiment on Rattus norvegicus [3] is 6.22%; in the experiment with Rattus norvegicus [4] it was 0.44%; in the experiment with Rattus norvegicus [5], 0%; in the experiment with Rattus norvegicus [6] it was 7.56%; in the experiment on Rattus norvegicus [7], 8%; with Rattus norvegicus [8], 8.89%. For the same compound, the inhibition in vivo at 10 mg/kg was 0.44% in the experiment with Rattus norvegicus [9], 8% with Rattus norvegicus [10], 8.44% in the experiment with Rattus norvegicus [11] and 1.33% in the experiment with Rattus norvegicus [12]. The IC50 in [1] and in experiment [2] (read-out: IC50) was more than 100 µM in each case.

Turning to `CCOC(=O)C1=C(C)NC(OC)N(CC(=O)c2ccc(Cl)cc2)C1c1ccc(Cl)cc1` (configuration not stated), the figures for the IC50 in experiment [1], in experiment [2] (read-out: IC50) and in [2] (read-out: pIC50 (converted)) were more than 100 µM, 41.3 µM and 2420 µM, respectively.

Turning to `CCOC(=O)C1=C(C)NC(OC)N(CC(=O)c2ccc(Cl)cc2)C1c1ccc(O)cc1` (configuration not stated), the IC50 in [1] is more than 100 µM; in [2] (read-out: IC50), 15.2 µM; in [2] (read-out: pIC50 (converted)), 6580 µM.

As for `CCOC(=O)C1=C(C)NC(OC)N(CC(=O)c2ccc(OC)cc2)C1c1ccc(O)cc1` (configuration not stated), the IC50 was more than 100 µM in experiment [1], 9.8 µM in experiment [2] (read-out: IC50) and 10.2 µM in experiment [2] (read-out: pIC50 (converted)).

Regarding `CCOC(=O)C1=C(C)NC(OC)N(CC(=O)c2ccc(OC)cc2)C1c1ccc(OC)cc1` (configuration not stated), the IC50 in [1] is more than 100 µM; in experiment [2] (read-out: IC50), 4.1 µM; in [2] (read-out: pIC50 (converted)), 24.4 µM.

`CCOC(=O)C1=C(C)NC(OC)N(CC(=O)c2ccccc2)C1c1ccc(Cl)cc1` (configuration not stated): the IC50 is more than 100 µM in experiment [1], 31.3 µM in experiment [2] (read-out: IC50) and 3190 µM in experiment [2] (read-out: pIC50 (converted)).

Regarding `CCOC(=O)C1=C(C)NC(OC)N(CC(=O)c2ccccc2)C1c1ccc(C)cc1` (configuration not stated), the IC50 in experiment [1] is more than 100 µM; in experiment [2] (read-out: IC50) it was 19.2 µM; in [2] (read-out: pIC50 (converted)), 5210 µM.

Take `CCOC(=O)C1=C(C)NC(OC)N(CC(=O)c2ccc(OC)cc2)C1c1ccc(C)cc1` (configuration not stated): the IC50 in [1] is more than 100 µM; in experiment [2] (read-out: IC50) it was 5.1 µM; in experiment [2] (read-out: pIC50 (converted)), 19.6 µM.

For `CCOC(=O)C1=C(C)NC(OC)N(CC(=O)c2ccc(Cl)cc2)C1c1ccc(OC)cc1` (configuration not stated), the IC50 in experiment [1] was more than 100 µM; in experiment [2] (read-out: IC50), 30.3 µM; in experiment [2] (read-out: pIC50 (converted)), 3300 µM.

As to `CCOC(=O)C1=C(C)NC(OC)N(CC(=O)c2ccc(Cl)cc2)C1c1ccc(C)cc1` (configuration not stated), the IC50 in experiment [1] is more than 100 µM; in experiment [2] (read-out: IC50), 29.2 µM; in experiment [2] (read-out: pIC50 (converted)), 3420 µM.

For the compound `CCOC(=O)C1=C(C)NC(OC)N(CC(=O)c2ccccc2)C1c1ccccc1` (configuration not stated), the IC50 in [1] was more than 100 µM; in experiment [2] (read-out: IC50) it was 23.3 µM; in [2] (read-out: pIC50 (converted)), 4290 µM.

Regarding `CCOC(=O)C1=C(C)NC(OC)N(CC(=O)c2ccc(Cl)cc2)C1c1ccccc1` (configuration not stated), the IC50 is more than 100 µM in experiment [1], 33.3 µM in experiment [2] (read-out: IC50) and 3000 µM in experiment [2] (read-out: pIC50 (converted)).

On to `CCOC(=O)C1=C(C)NC(OC)N(CC(=O)c2ccccc2)C1c1ccc(OC)cc1` (configuration not stated), for which the IC50 in experiment [1] is more than 100 µM; in experiment [2] (read-out: IC50), 7.4 µM; in experiment [2] (read-out: pIC50 (converted)), 13.5 µM.

Consider `CCOC(=O)C1=C(C)NC(OC)N(CC(=O)c2ccc(OC)cc2)C1c1ccccc1` (configuration not stated), for which the IC50 in experiment [1] is more than 100 µM; in experiment [2] (read-out: IC50) it was 13.3 µM; in [2] (read-out: pIC50 (converted)), 7.52 µM.

`CCOC(=O)C1=C(C)NC(OC)N(CC(=O)c2ccccc2)C1c1ccc(O)cc1` (configuration not stated): the IC50 was more than 100 µM in experiment [1], 10.2 µM in experiment [2] (read-out: IC50) and 9.8 µM in experiment [2] (read-out: pIC50 (converted)).
